STAT3 act – increases IL-6 driven STAT3 reporter signal | activation (% of control), % at 5.6 µM | 190,000 tested, 0.91% active | U3A cells, IL-6 STAT3-luciferase reporter, luminescence; 100% = signal with IL-6 EC80 alone;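 active = activation above the screen-wide mean of compound activation plus 3 SD, cut at about 130% in these data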
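Test system: human U3A cells carrying STAT3-luciferase construct; control set: IL-6-only wells as 100% reference; timing: compound pre-incubation 1 h before IL-6, then 6 h stimulation at 37 °C; also added: IL-6 stimulus at 33 ng/mL final; evaluation: % activation versus median of IL-6-stimulated wells; detection: reporter luminescence signal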
STAT1 blocker – STAT1 signaling inhibition. NIH 3T3 STAT1-luciferase reporter, IFN-gamma, luminescence. inhibition, % at 5.5 µM. 200,000 tested, 0.35% active. AID 920;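 active = inhibition above a set limit, the mean inhibition across all tested compounds plus 3 SD, cut at about 34% in these data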
PPC-1+TRAIL kill – kills PPC-1 cancer cells in the presence of TRAIL; PPC-1 cells + TRAIL, ATPLite viability luminescence; AID 1443; cell killing (% activity), % at 4 µM or 5 µM; 220,000 tested, 0.41% active;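 active = cell killing above 50% in the first pass at 4 µM, then a duplicate retest at 5 µM averaging 50% or more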
HSP90 refold inh – HSP90 refolding inhibition in rabbit reticulocyte lysate; luciferase refolding luminescence, 3 h; inhibition, % at 5.6 µM; 290,000 tested, 0.91% active; AID 1789;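 active = inhibition above the screen-wide mean plus 3 SD, computed separately per campaign, cut at about 16% in these data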;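 also: inhibitors lower the luminescence because luciferase stays unfolded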
STAT3 blocker – STAT3 signaling inhibition; 190,000 tested, 0.89% active; U3A cells, IL-6 STAT3-luciferase reporter, luminescence; host cell line lacks STAT1; inhibition, % at 5.5 µM; AID 862;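 active = inhibition above the mean inhibition across all screened compounds plus 3 SD, cut at about 44% in these data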
TRAIL sens C8 – caspase-8 TRAIL sensitization | NB7+C8 cells + TRAIL, ATPlite viability luminescence | inhibition (viability loss, TRAIL sensitization), % at 10 µM | 360,000 tested, 1% active | AID 624354;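 active = compounds causing at least 50% loss of cell viability in the single-dose screen, relative to plate controls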
PPC1 cytotox – PPC-1 cell cytotoxicity; shares compounds with PPC-1+TRAIL kill; PPC-1 viability, ATPlite luminescence, overnight; cytotoxicity, % at 5 µM; 1,200 tested, 50% active;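 active = reconfirmed compounds whose average cytotoxicity reaches 50% or more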
A number is an active result. This is a sample that favours compounds with a hit; in the whole collection about 2.3% have one here.

CCOc1ccc(-c2nnc(-c3cccs3)o2)cc1OCC was read as STAT3 act inactive, STAT1 blocker inactive, PPC-1+TRAIL kill inactive, HSP90 refold inh inactive, STAT3 blocker inactive and TRAIL sens C8 inactive.
COc1ccc(NC(=O)CSc2nc(C)c3c(c2C#N)CCCC3)cc1 was read as STAT3 act inactive, STAT1 blocker inactive, PPC-1+TRAIL kill inactive, HSP90 refold inh inactive, STAT3 blocker inactive and TRAIL sens C8 inactive.
Screening CC(=O)O/N=C/c1c(Cl)n(C)c2ccccc12 returned STAT3 act inactive, STAT1 blocker inactive, PPC-1+TRAIL kill inactive, HSP90 refold inh inactive, STAT3 blocker inactive and TRAIL sens C8 inactive.
Cc1sc2nc(C)n(/N=C/c3ccccc3O)c(=O)c2c1C was read as STAT3 act inactive, STAT1 blocker inactive, PPC-1+TRAIL kill inactive, HSP90 refold inh inactive, STAT3 blocker inactive and TRAIL sens C8 inactive.
Screening CCOC(=O)c1cccc(C(=O)Nc2nc3ccc(OC)cc3s2)n1 returned STAT3 act inactive, STAT1 blocker inactive, PPC-1+TRAIL kill 68, HSP90 refold inh inactive, STAT3 blocker inactive, TRAIL sens C8 82 and PPC1 cytotox 67.
`O=C(c1cc2c(cc1Br)OCCCO2)N1CCCCC1` gave STAT3 act inactive, STAT1 blocker inactive, PPC-1+TRAIL kill inactive, HSP90 refold inh inactive, STAT3 blocker inactive and TRAIL sens C8 inactive.
Screening COc1ccc(C(=O)NNC(=O)c2ccccn2)cc1 returned STAT3 act inactive, STAT1 blocker 92, PPC-1+TRAIL kill 86, HSP90 refold inh 75, STAT3 blocker 99, TRAIL sens C8 89 and PPC1 cytotox 81.
Screening N#CCc1nc(CSc2nc3ccccc3s2)cs1 returned STAT3 act inactive, STAT1 blocker inactive, PPC-1+TRAIL kill inactive, HSP90 refold inh inactive, STAT3 blocker inactive, TRAIL sens C8 inactive and PPC1 cytotox inactive.
Screening CC(C)CN(C(=O)CN1CCCCCC1)c1c(N)n(CC(C)C)c(=O)[nH]c1=O returned STAT3 act inactive, STAT1 blocker inactive, PPC-1+TRAIL kill inactive, HSP90 refold inh inactive, STAT3 blocker inactive and TRAIL sens C8 inactive.
CS(=O)(=O)n1nc(-c2ccc(Cl)cc2)nc1N was read as STAT3 act inactive, STAT1 blocker inactive, PPC-1+TRAIL kill inactive, HSP90 refold inh inactive, STAT3 blocker inactive and TRAIL sens C8 inactive.
COc1ccc(-n2ccc(-c3nn(-c4cccc(C(F)(F)F)c4)ccc3=O)n2)cc1 was read as STAT3 act inactive, STAT1 blocker inactive, PPC-1+TRAIL kill inactive, HSP90 refold inh inactive, STAT3 blocker inactive and TRAIL sens C8 inactive.
`CS(=O)(=O)N(Cc1cc2ccccc2[nH]c1=O)C1CCCCC1` gave STAT3 act inactive, STAT1 blocker inactive, PPC-1+TRAIL kill inactive, HSP90 refold inh inactive, STAT3 blocker inactive and TRAIL sens C8 inactive.
C=C1C(=O)O[C@@H]2C[C@@H](C)[C@@H]3C=CC(=O)[C@@]3(C)[C@@H](OC(C)=O)[C@H]12 was read as PPC-1+TRAIL kill 62 and PPC1 cytotox 52.
For COc1ccc(NC(=O)COc2ccc(-c3nn(C)c(=O)c4ccccc34)cc2)cc1 the results were STAT3 act inactive, STAT1 blocker inactive, PPC-1+TRAIL kill inactive, HSP90 refold inh inactive, STAT3 blocker inactive and TRAIL sens C8 inactive.
For CSc1nc(Cl)c(Cc2ccc(OC(C)C)cc2)c(N2CCOCC2)n1 the results were STAT3 act inactive, STAT1 blocker inactive, PPC-1+TRAIL kill inactive, HSP90 refold inh inactive, STAT3 blocker inactive and TRAIL sens C8 inactive.
`CCc1ccc(NS(=O)(=O)c2cc(OC)ccc2OC)cc1` gave STAT3 act inactive, STAT1 blocker inactive, PPC-1+TRAIL kill inactive, HSP90 refold inh inactive, STAT3 blocker inactive and TRAIL sens C8 inactive.
For O=C(Cc1ccccc1)NN1C(=O)/C(=C/c2ccc(C(=O)O)cc2)SC1=S the results were PPC-1+TRAIL kill inactive, HSP90 refold inh inactive and TRAIL sens C8 inactive.
For CNC(=O)c1cc2c(ccc3ccccc32)o1 the results were STAT3 act inactive, STAT1 blocker inactive, PPC-1+TRAIL kill inactive, HSP90 refold inh inactive, STAT3 blocker inactive and TRAIL sens C8 inactive.
For COc1ccc(N2C(=O)c3ccccc3S2(=O)=O)cc1 the results were PPC-1+TRAIL kill inactive, HSP90 refold inh inactive and TRAIL sens C8 inactive.
`Cc1ccc(NC2CCCN(C(=O)c3ccc(F)cc3)C2)cc1C` (centres undefined) gave HSP90 refold inh inactive and TRAIL sens C8 inactive.
O=C(c1ccc(CN2CCc3ccccc3C2)cc1)N1CCCCC1 was read as STAT3 act inactive, STAT1 blocker inactive, PPC-1+TRAIL kill inactive, HSP90 refold inh inactive, STAT3 blocker inactive and TRAIL sens C8 inactive.
Cc1ccc(S(=O)(=O)N2CCN(C(=O)COC(=O)C3CCC3)CC2)cc1 was read as TRAIL sens C8 inactive.
For O=Cc1cc2ccccc2nc1SCc1ccc(Cl)c(Cl)c1 the results were STAT3 act inactive, STAT1 blocker inactive, PPC-1+TRAIL kill inactive, HSP90 refold inh inactive, STAT3 blocker inactive and TRAIL sens C8 inactive.
`O=c1oc2cc(O)ccc2cc1-c1nc2c(s1)CCc1ccccc1-2` gave STAT3 act inactive, STAT1 blocker inactive, PPC-1+TRAIL kill inactive, HSP90 refold inh inactive, STAT3 blocker inactive and TRAIL sens C8 inactive.
C[C@H](NC(=O)OC(C)(C)C)c1nnc(SCC(=O)c2ccc(Cl)cc2)o1 was read as STAT3 act inactive, STAT1 blocker inactive, PPC-1+TRAIL kill inactive, HSP90 refold inh inactive, STAT3 blocker inactive and TRAIL sens C8 inactive.
`COc1ccc(C(=O)Nc2ccc(N3CCOCC3)cc2)cc1S(=O)(=O)N1CCOCC1` gave TRAIL sens C8 inactive.
`COc1ccc(Cl)cc1NC(=O)COC(=O)C1CCCCC1` gave TRAIL sens C8 inactive.
For COc1ccc(-c2nnc(-c3ccc(N)cc3)o2)cc1 the results were STAT3 act inactive, STAT1 blocker inactive, PPC-1+TRAIL kill inactive, HSP90 refold inh inactive, STAT3 blocker inactive and TRAIL sens C8 inactive.
For O=C(NCc1cccnc1)C1CCCN(S(=O)(=O)c2ccccc2)C1 (centres undefined) the results were STAT3 act inactive, STAT1 blocker inactive, PPC-1+TRAIL kill inactive, HSP90 refold inh inactive, STAT3 blocker inactive, TRAIL sens C8 inactive and PPC1 cytotox inactive.
`CCN(C(=S)Nc1cccnc1)c1ccccc1` gave STAT3 act inactive, STAT1 blocker inactive, PPC-1+TRAIL kill inactive, HSP90 refold inh inactive, STAT3 blocker inactive and TRAIL sens C8 inactive.
